Consider one compound from ChEMBL document CHEMBL3244396, “Synthesis and antileukemic activity of 5-substituted 2,3-dihydro-6,7-bis(hydroxymethyl)-1H-pyrrolizine diesters” (J Med Chem, 1977).

Data set [1] relates to P388. Nature of the data set: Antitumor activity against mouse P388 cells allografted in female BDF1 mouse assessed as change in body weight at 6.25 mg/kg, ip administered daily for 9 days as Klucel suspension starting 24 hrs after tumor inoculation. Conditions: route intraperitoneal. The data set is classed as functional. Summed up:
(§1)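 Ascitic fluid carrying P388 cells was inoculated ip. Compound was given ip in nine daily doses, starting 24 h after inoculation, in Klucel (hydroxypropylcellulose) suspension or in saline with Tween-80. Body-weight difference (treated minus control) was recorded on day 5. Survival was scored as %T/C of median survival time, and 30-day survival counted as cure.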

A short description of data set [2]: Cytotoxicity against human 9KB cells treated as ethanol solution. Conditions: read-out: ED50 (the source's name). The data set is classed as functional. In short, it runs like this:
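Compound applied as an ethanol solution; activity read out as ED50 under the general screening protocol.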

In data set [3] the test system is Mus musculus. Put plainly: Toxicity in female BDF1 mouse allografted with mouse P388 cells assessed as animal survival at 25 mg/kg, ip administered daily for 9 days as Klucel suspension starting 24 hrs after tumor inoculation. More on the design: dose 25 mg/kg, route intraperitoneal. The data set is classed as organism-based. Conditions: in vivo. In short, it runs like this:
(§2)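 P-388 leukemia ascitic fluid inoculated ip. Compound given ip as a suspension in Klucel (hydroxypropylcellulose), once daily for nine doses beginning 24 h post-inoculation. Acute toxicity assessed as toxicity-day survivors per group. Survival was followed up to 30 days, with 30-day survival counted as "cure". Follows NCI screening protocols.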

Data set [4] relates to P388. Put plainly: Antitumor activity against mouse P388 cells allografted in female BDF1 mouse assessed as change in body weight at 25 mg/kg, ip administered daily for 9 days as Klucel suspension starting 24 hrs after tumor inoculation. The data set is classed as functional. As to conditions: route intraperitoneal. In short, it runs like this: as §1
Data set [5] relates to P388. Put plainly: Antitumor activity against mouse P388 cells allografted in female CDF1 mouse assessed as change in body weight at 50 mg/kg, ip administered daily for 9 days as Klucel suspension starting 24 hrs after tumor inoculation. The data set is classed as functional. Conditions: route intraperitoneal. In short, it runs like this:
as §1

Data set [6] concerns P388. Put plainly: Antitumor activity against mouse P388 cells allografted in male CDF1 mouse assessed as disease cures by measuring 30-days host survival at 6.25 mg/kg, ip administered daily for 9 days as Klucel suspension starting 24 hrs after tumor inoculation relative to control. The data set is classed as functional. Conditions: route intraperitoneal. Summed up: (§3)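 P388 leukemia given as an ascitic fluid cell inoculum, ip, to mice of the strain and sex in each line. Nine daily ip doses were given in a Klucel (hydroxypropylcellulose) suspension, starting 24 h after inoculation. Read-out is median survival time as %T/C, with >125 taken as significant; a "cure" means 30-day survival.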

Data set [7] has as its system L1210. Put plainly: Antileukemic activity against mouse L1210 cells allografted in female BDF1 mouse assessed as host mean survival time at 50 mg/kg, ip administered daily for 9 days as Klucel suspension starting 24 hrs after tumor inoculation relative to control. The data set is classed as functional. As to conditions: route intraperitoneal. In short, it runs like this:
(§4)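 L1210 leukemia given as an ascitic fluid cell inoculum, ip, to mice of the strain and sex in each line. Test material was given ip for nine daily doses starting 24 h after inoculation, in a Klucel (hydroxypropylcellulose) suspension. Read-out is mean survival time as %T/C versus controls, with >125 taken as significant.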

The subject of data set [8] is P388. Put plainly: Antitumor activity against mouse P388 cells allografted in male CDF1 mouse assessed as change in body weight at 50 mg/kg, ip administered daily for 9 days as Klucel suspension starting 24 hrs after tumor inoculation. The data set is classed as functional. As to conditions: route intraperitoneal. Summed up:
as §1

The test system of data set [9] is P388. Nature of the data set: Antitumor activity against mouse P388 cells allografted in male CDF1 mouse assessed as change in body weight at 6.25 mg/kg, ip administered daily for 9 days as Klucel suspension starting 24 hrs after tumor inoculation. Conditions: route intraperitoneal. The data set is classed as functional. In short, it runs like this: as §1
The test system of data set [10] is Mus musculus. Put plainly: Toxicity in male CDF1 mouse allografted with mouse P388 cells assessed as animal survival at 25 mg/kg, ip administered daily for 9 days as Klucel suspension starting 24 hrs after tumor inoculation. The data set is classed as organism-based. Conditions: in vivo. More on the design: dose 25 mg/kg, route intraperitoneal. In short, it runs like this:
as §2

The subject of data set [11] is Mus musculus. Put plainly: Toxicity in female CDF1 mouse allografted with mouse P388 cells assessed as animal survival at 200 mg/kg, ip administered daily for 9 days as Klucel suspension starting 24 hrs after tumor inoculation. The data set is classed as organism-based. More on the design: dose 200 mg/kg, route intraperitoneal. Conditions: in vivo. Summed up: as §2

Data set [12] deals with P388. Nature of the data set: Antitumor activity against mouse P388 cells allografted in male CDF1 mouse assessed as change in body weight at 25 mg/kg, ip administered daily for 9 days as Klucel suspension starting 24 hrs after tumor inoculation. The data set is classed as functional. As to conditions: route intraperitoneal. Summed up:
as §1

Data set [13] concerns P388. Put plainly: Antitumor activity against mouse P388 cells allografted in female CDF1 mouse assessed as change in body weight at 100 mg/kg, ip administered daily for 9 days as Klucel suspension starting 24 hrs after tumor inoculation. The data set is classed as functional. Conditions: route intraperitoneal. In short, it runs like this:
as §1

For data set [14], the system named is P388. Put plainly: Antitumor activity against mouse P388 cells allografted in female CDF1 mouse assessed as disease cures by measuring 30-days host survival at 100 mg/kg, ip administered daily for 9 days as Klucel suspension starting 24 hrs after tumor inoculation relative to control. As to conditions: route intraperitoneal. The data set is classed as functional. In short, it runs like this:
as §3

Data set [15] concerns L1210. Put plainly: Antileukemic activity against mouse L1210 cells allografted in female BDF1 mouse assessed as host mean survival time at 100 mg/kg, ip administered daily for 9 days as Klucel suspension starting 24 hrs after tumor inoculation relative to control. As to conditions: route intraperitoneal. The data set is classed as functional. In short, it runs like this:
as §4

The subject of data set [16] is Mus musculus. Put plainly: Toxicity in male CDF1 mouse allografted with mouse P388 cells assessed as animal survival at 12.5 mg/kg, ip administered daily for 9 days as Klucel suspension starting 24 hrs after tumor inoculation. The data set is classed as organism-based. As to conditions: in vivo. Further details: dose 12.5 mg/kg, route intraperitoneal. In short, it runs like this:
as §2

Data set [17] relates to L1210. Nature of the data set: Antileukemic activity against mouse L1210 cells allografted in female BDF1 mouse assessed as change in body weight at 50 mg/kg, ip administered daily for 9 days as Klucel suspension starting 24 hrs after tumor inoculation. The data set is classed as functional. Conditions: route intraperitoneal. Summed up:
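Ascitic fluid carrying L1210 cells was inoculated ip. Compound was given ip as a Klucel (hydroxypropylcellulose) suspension in nine daily doses, starting 24 h after inoculation. Body-weight difference (treated minus control) was recorded on day 5. Survival was scored as %T/C of mean survival time.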

For data set [18], the system named is P388. Nature of the data set: Antitumor activity against mouse P388 cells allografted in female CDF1 mouse assessed as disease cures by measuring 30-days host survival at 50 mg/kg, ip administered daily for 9 days as Klucel suspension starting 24 hrs after tumor inoculation relative to control. The data set is classed as functional. Conditions: route intraperitoneal. Summed up:
as §3

The subject of data set [19] is Mus musculus. Put plainly: Toxicity in female CDF1 mouse allografted with mouse P388 cells assessed as animal survival at 50 mg/kg, ip administered daily for 9 days as Klucel suspension starting 24 hrs after tumor inoculation. The data set is classed as organism-based. Further details: dose 50 mg/kg, route intraperitoneal. Conditions: in vivo. In short, it runs like this: as §2

Data set [20] has as its system P388. Nature of the data set: Antitumor activity against mouse P388 cells allografted in female CDF1 mouse assessed as change in body weight at 200 mg/kg, ip administered daily for 9 days as Klucel suspension starting 24 hrs after tumor inoculation. The data set is classed as functional. Conditions: route intraperitoneal. In short, it runs like this: as §1
The subject of data set [21] is P388. Nature of the data set: Antitumor activity against mouse P388 cells allografted in female BDF1 mouse assessed as disease cures by measuring 30-days host survival at 6.25 mg/kg, ip administered daily for 9 days as Klucel suspension starting 24 hrs after tumor inoculation relative to control. The data set is classed as functional. As to conditions: route intraperitoneal. Summed up: as §3

Data set [22] relates to P388. Nature of the data set: Antitumor activity against mouse P388 cells allografted in female BDF1 mouse assessed as disease cures by measuring 30-days host survival at 25 mg/kg, ip administered daily for 9 days as Klucel suspension starting 24 hrs after tumor inoculation relative to control. Conditions: route intraperitoneal. The data set is classed as functional. In short, it runs like this: as §3

Data set [23] concerns Mus musculus. Nature of the data set: Toxicity in female BDF1 mouse allografted with mouse L1210 cells assessed as animal survival at 50 mg/kg, ip administered daily for 9 days as Klucel suspension starting 24 hrs after tumor inoculation measured on fifth day. Further details: dose 50 mg/kg, route intraperitoneal. Conditions: in vivo. The data set is classed as organism-based. Summed up:
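L1210 leukemia passaged as ascitic fluid and inoculated ip. Test agent given ip as a Klucel (hydroxypropylcellulose) suspension, nine daily doses starting 24 h after tumor inoculation. Acute toxicity read as toxicity-day survivors per group (out of 6), recorded on day 5. Animal weight difference T − C was also recorded. Follows NCI screening protocols.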

One may read the T/C as the ratio of treated to control. `CC(=O)OCc1c(COC(C)=O)c(-c2ccccc2)n2c1CCC2`: the Activity in the data set on P388 [1] is listed as -0.4 g; in the data set on Mus musculus [3], “Non-toxic”; in the data set on P388 [4], -2 g; with P388 [5], -2.5 g; in the data set on P388 [8], -6.1 g; with P388 [9], -0.3 g. Moreover, the Activity result is on record as “Non-toxic” with Mus musculus [10]; “Toxic” in the data set with Mus musculus [11]; -1.2 g in the data set on P388 [12]; -2.8 g with P388 [13]; “Non-toxic” in the data set with Mus musculus [16]; -2.6 g in the data set on L1210 [17]. Besides, the Activity entry is listed as “Non-toxic” in the data set on Mus musculus [19], 0.5 g with P388 [20] and “Non-toxic” in the data set on Mus musculus [23]. For the same compound, in data set [2], the EC50 was over 100 µg/mL. Further, the T/C worked out at 125% with P388 [6]; 114% in the data set with L1210 [7]; 49% in the data set with P388 [14]; 107% in the data set on L1210 [15]; 79% in the data set with P388 [18]; 107% in the data set with P388 [21]. Further, the T/C with P388 [22] is 133%.
